The sample as a whole holds a higher share of hits than the screen did.
Insulin prom act: activators of insulin promoter-driven GFP, primary screen, imaging, TRM-6 cells, eGFP reporter, cell count. plate-scaled: unstimulated 0, stimulated control 100. activation, % at 2 µM. hit rate 0.81% among 130,000. AID 1296, 2008;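 active = activation at 2 µM above a set limit, confirmed on inspection of the cell images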;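 note: share of cells whose green reporter signal exceeds an intensity cutoff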
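Material: Human fetal islet-derived TRM-6 cells with tamoxifen-inducible insulin promoter–eGFP reporter | Medium: Low-glucose (5.5 mM) medium with tamoxifen | Probe or stimulus: Tamoxifen inducer, 0.75 µM, in seeding medium | Schedule: Tamoxifen pre-incubation 15 h overnight, then compound exposure 48 h at 37 °C | Detection: High-content imaging of fixed cells with Hoechst nuclear stain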
Numbers stand for hits; i = inactive.

SMILES	Insulin prom act
O=C(COC(=O)c1cnccn1)NCc1ccc(Cl)cc1	i
N#Cc1cnn2c(N)c(-c3ccc(Cl)cc3)cnc12	i
COC(=O)c1c(-c2ccccc2Cl)noc1/C=C/N(C)C	i
Cn1cccc1CNCc1ccc(F)cc1	i
O=C1c2ccccc2-c2onc3ccc(Oc4ccccc4)c1c23	400.0
COc1ccc(CCn2nnnc2C(CC(C)C)N2CCN(c3ncccn3)CC2)cc1OC (stereo unspecified)	i
CCOC(=O)C1C(=O)N(O)CC1c1cccc(Oc2ccccc2)c1 (stereo unspecified)	i
COC(=O)c1ccc(-n2nnnc2SC)cc1	i
O=C(C(Cc1ccccc1)N1C(=O)C2C3C=CC(C3)C2C1=O)N1CCCCC1 (stereo unspecified)	i
C=CCSc1nnc(NC(=O)CSc2ccccn2)s1	425
CCN1C(c2ccccc2)=C(c2ccccc2)S/C1=C\C=C1/SC(=S)N(C)C1=O	i
Cc1cc(=O)oc(C)c1C(=O)NCc1ccco1	i
CCOC(=O)CC1=NC(=O)CS1	i
O=C(CCc1nc2ccccc2c(=O)[nH]1)OCC(=O)c1ccc(C2CCCCC2)cc1	i
COc1cccc(OC)c1C(=O)N1CCN(Cc2ccccc2C)CC1	i
CCNCc1ccccc1OCc1ccccc1	i
COc1cccc(-n2c(Cn3nc(C(F)(F)F)cc3C)n[nH]c2=S)c1	i
Cc1cc(C)cc(NC(=O)CSc2nc3c(oc4ccccc43)c(=O)n2-c2ccccc2)c1	i
NCCS	i
COc1cc(OC)cc(C(=O)Nc2nc(-c3ccccc3)c(-c3ccccc3)o2)c1	i
Cc1cc(=O)[nH]c2c(N=Nc3ccc(O)cc3)c(N)nn12	383
CCCn1c(Nc2ccc(Cl)cc2)nc2ccccc21	i
COc1ccc2nc(CC(C)(C)CC(=O)O)c[n+]([O-])c2c1	i
O=c1c2c(nc3nc(NCc4ccc(Cl)cc4)[nH]n13)CCC2	i
COc1ccc(COn2c(=O)c(C)[n+]([O-])c3ccccc32)cc1OC	86
SMILES	Insulin prom act
CCCCN(CCCC)S(=O)(=O)c1ccc(NC(=O)CN2CCOCC2)cc1	i
CNc1nc(Oc2ccc(C(=O)OC)cc2)nc(SC)n1	494
O=C(CNS(=O)(=O)c1ccc(Br)cc1)N1CCN(c2ccc(F)cc2)CC1	i
CCOC(=O)c1cc2sccc2n1CC(=O)Nc1ccc(OC)cc1	i
CCCCOc1ccc(C2C3CN(C(=O)OCC)CC=C3C(C#N)=C(N)C2(C#N)C#N)cc1OC (stereo unspecified)	i
CN(C)S(=O)(=O)c1ccc(Oc2ccccc2)cc1	475.0
COc1cc(CCC(=O)Nc2cc(Cl)ccc2N2CCN(C)CC2)cc(OC)c1OC	i
Cc1nnc(NC(=O)CSc2ncnc3c2cnn3-c2ccccc2C)s1	147
CCNC(=O)CC1C(=O)N(c2ccccc2)C(=O)N1CCC(C)C (stereo unspecified)	i
Cc1cccc(C(=O)NNc2ncnc3c2cnn3C)c1	i
COc1ccccc1NC(=O)CCc1nc(-c2cccs2)no1	82.8
COC(=O)c1cc(OC)c(OC)cc1NC(=O)CSc1nnc(-c2cccnc2)n1C	i
CCC(C)(C)NC(=O)CN(Cc1cccs1)C(=O)CCC(=O)Nc1nccs1	i
COCC(=O)Nc1nc(-c2ccc(C)cc2)c(C)s1	i
O=C1C2C3C=CC(CC3)C2C(=O)N1c1ccc2c(c1)OCO2 (stereo unspecified)	i
CSc1ccc(/C=N/NC(=O)c2ccc(C)c(C)c2)cc1	i
CC(Cc1ccccc1)NC(=O)C1CCCNC1=O (stereo unspecified)	i
Cn1c(SCC(=O)Nc2nccs2)nnc1C12CC3CC(CC(C3)C1)C2	i
COC(=O)C/C=C/[C@@H](C)[C@@H](/C=N/O[C@@H](C)c1cn([C@H](CO)Cc2ccccc2)nn1)NS(=O)(=O)c1ccc(C)cc1	i
COc1ccc(/C=N/Nc2nonc2N)cc1OC	i
O=C1/C(=C/c2ccco2)CCc2ccccc21	i
O=[N+]([O-])c1ccc(COc2ccc(CNc3ccccc3)cc2)cc1	i
Cc1cc(NC(=O)CCC(=O)N(c2ccccc2)C(C(=O)NC2CCCC2)c2cccs2)no1 (stereo unspecified)	i
CCOc1ccc(N2C(=O)CC(SCC(=O)O)C2=O)cc1 (stereo unspecified)	i
CCc1ccc(N(C(=O)Cc2cccs2)C(C(=O)NC2CCCCC2)c2cn(C)nc2C)cc1 (stereo unspecified)	i
SMILES	Insulin prom act
O=C(O)c1cc(S(=O)(=O)Nc2ccc3c(c2)OCCO3)c(Cl)cc1Cl	150.0
Cc1ccc(OCCCC(=O)NC(C)c2ccccc2)cc1 (stereo unspecified)	i
Cc1cc(OCC(=O)N2CCCC2)cc(C)c1Cl	i
CC(C)N(C(=O)CN1C(=O)NC2(CCCCCC2)C1=O)C(C)C	i
O=C(O)c1ccccc1-c1nc(-c2ccccc2)c(-c2ccccc2)[nH]1	290
Cn1nnnc1SCC(=O)Nc1ccccc1[N+](=O)[O-]	i
COC(=O)[C@H](C)NC(=O)NC1CCN(Cc2ccccc2)CC1	i
CCOC(=O)C1CCCN(Cc2cccs2)C1 (stereo unspecified)	i
N=c1n(Cc2ccccc2)c2ccccc2n1CC(O)c1ccco1 (stereo unspecified)	i
COc1cc(C(=O)Nc2ccc3c(c2)OCCO3)ccc1OC(F)F	i
CC(=O)c1ccc(NC(=O)CCCN2C(=O)/C(=C/C(C)=C/c3ccccc3)SC2=S)cc1	i
CNC(=O)c1nnsc1S(=O)(=O)c1ccc(Cl)cc1	754
CCOC(=O)/C(C#N)=C\c1cc(C)n(-c2ccccc2)c1C	i
CN(C)CCNc1ncnc2ccccc12	i
Oc1cc2c(cc1CN1CCN(c3cccc(C(F)(F)F)c3)CC1)CCC2	82
COc1ccc(C(=O)NCCSc2ccccn2)cc1	i
CSCc1ccc(C(=O)Nc2cccc(C)c2C)cc1	i
CCCN1C(=O)/C(=C/c2ccc(N3CCCC3)c(C)c2)NC1=S	92
Cc1cccc(NC(=S)N/C(=N/S(=O)(=O)c2ccccc2)c2ccccc2)c1	i
COc1ccc(S(=O)(=O)N2CCOCC2)cc1NC(=O)COc1cccnc1[N+](=O)[O-]	i
Cn1c(=S)n(/N=C/c2ccc3c(c2)OCO3)c2ccccc21	i
O=C1C(=O)N(CCCn2ccnc2)C(c2cccnc2)/C1=C(/O)c1ccccc1 (stereo unspecified)	i
O=S(=O)(Nc1ncccn1)c1ccc(NS(=O)(=O)c2cc(Cl)ccc2Cl)cc1	i
O=C(Nc1ccc2c(c1)OCCO2)C1CCCN1S(=O)(=O)c1cccc2cccnc12 (stereo unspecified)	i
CN(c1ccc(S(=O)(=O)N2CCOCC2)cn1)C1CCCCC1	i
SMILES	Insulin prom act
Cc1ccc(CSCCNC(=O)c2ccc(Cl)c(S(=O)(=O)N3CCOCC3)c2)cc1	i
CC1=C(C(=O)OCc2ccccc2)C(c2ccsc2)NC(=O)N1C (stereo unspecified)	i
CC(C)NC(=O)c1cc2cc(Br)ccc2oc1=O	128.6
Cc1ccc(/C=C2\SC(=S)N(Cc3ccccc3)C2=O)o1	i
CCSc1nnc(NC(=O)c2ccccn2)s1	i
Cc1cccc(OCc2n[nH]c(=S)n2C2CCCCC2)c1	i
CCOC(=O)c1c(CNCCN(CC)CC)n(C)c2cc(Br)c(OC)cc12	i
CCN(CC)S(=O)(=O)c1ccc(OC)c(NC(=S)Nc2ccc(C)c(C)c2)c1	i
CCOC(=O)CS(=O)(=O)c1ccccc1	i
